What was measured:
Rattus norvegicus [1] = test: Biodistribution in uterus / spleen, muscle, lungs of immature female rat after 12 hour administration of 3 micro Ci (111 kBq) in the absence of 60 microg estradiol; assay type: ADME, organism-based; details: in vivo
How it was run: (§1)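 Immature female Long Evans rats (21–24 days, 45–70 g), 3–5 per group, unanesthetized in retention cages, given 3 μCi (111 kBq) 125I-labeled steroid by lateral tail vein. Vehicle: ethanol diluted with saline containing 1% Tween-80, final ethanol 9%. +E2 group co-injected 60 μg unlabeled estradiol (1 h only). Killed under ether; tissues KCl-washed, weighed, gamma-counted. Output: %ID/g (mean, SE) and uterus to blood or nontarget (muscle, spleen, lungs) ratios.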

Rattus norvegicus [2] = test: Biodistribution in uterus of immature female rat after 3 hour administration of 3 micro Ci (111 kBq) in the absence of 60 microg estradiol; assay type: ADME, organism-based; details: in vivo; how it was run: as §1
Rattus norvegicus [3] = test: Biodistribution in uterus / spleen, muscle, lungs of immature female rat after 1 hr administration of 3 micro Ci (111 kBq) in the presence of (+E2); assay type: ADME, organism-based; details: in vivo
How it was run: (§2)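 Same in vivo procedure: immature female Long Evans rats (21–24 days), three to five per group, 3 μCi (111 kBq) tracer i.v. via tail vein in 9% ethanol/saline/1% Tween-80, ± 60 μg estradiol co-injected at 1 h. Uterus %ID/g (gamma counting) divided by blood, or by nontarget organ (muscle, spleen, lungs), %ID/g to give ratios.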

Rattus norvegicus [4] = test: Biodistribution in lungs of immature female rat after 5 hour administration of 3 micro Ci (111 kBq) in the absence of 60 microg estradiol; assay type: ADME, organism-based, Lung; details: in vivo
How it was run: (§3)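 Immature female Long Evans rats (21–24 days, 45–70 g), three to five per group, given 125I-labeled steroid (3 μCi, 111 kBq) by lateral tail vein without anesthesia. Vehicle: ethanol diluted in saline with 1% Tween-80, final ethanol 9%, 0.22 μm filtered. +E2 groups received 60 μg unlabeled estradiol co-injected. Killed under ether at set times; tissues KCl-washed, blotted, weighed, gamma counted; %ID/g, mean with SE.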

Rattus norvegicus [5] = test: Biodistribution in spleen of immature female rat after 1 hr administration of 3 micro Ci (111 kBq) in the presence of (+E2); assay type: ADME, organism-based; details: in vivo; how it was run: as §3
Rattus norvegicus [6] = test: Biodistribution in uterus / blood of immature female rat after 5 hour administration of 3 micro Ci (111 kBq) in the absence of 60 microg estradiol; assay type: ADME, organism-based; details: in vivo; how it was run: as §2
Rattus norvegicus [7] = test: Biodistribution in spleen of immature female rat after 5 hour administration of 3 micro Ci (111 kBq) in the absence of 60 microg estradiol; assay type: ADME, organism-based; details: in vivo; how it was run: as §3
Rattus norvegicus [8] = test: Biodistribution in uterus / blood of immature female rat after 1 hr administration of 3 micro Ci (111 kBq) in the absence of 60 microg estradiol; assay type: ADME, organism-based; details: in vivo; how it was run: as §2
Rattus norvegicus [9] = test: Biodistribution in fat of immature female rat after 1 hr administration of 3 micro Ci (111 kBq) in the absence of 60 microg estradiol; assay type: ADME, organism-based, Adipose tissue; details: in vivo
How it was run: (§4)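 Immature female Long Evans rats (21–24 days, 45–70 g), unanesthetized in retention cages, given 3 µCi (111 kBq) 125I-labeled steroid i.v. via lateral tail vein. Vehicle was ethanol diluted in saline containing 1% Tween-80, giving 9% ethanol final. The blocking group received 60 µg unlabeled estradiol co-injected. Rats were killed under ether by axillary bleeding, and tissues were KCl-washed and gamma-counted. Data are %ID/g, mean ± SE, n=3–5.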

Rattus norvegicus [10] = test: Biodistribution in lungs of immature female rat after 12 hour administration of 3 micro Ci (111 kBq) in the absence of 60 microg estradiol; assay type: ADME, organism-based, Lung; details: in vivo; how it was run: as §3
Rattus norvegicus [11] = test: Biodistribution in lungs of immature female rat after 3 hour administration of 3 micro Ci (111 kBq) in the absence of 60 microg estradiol; assay type: ADME, organism-based, Lung; details: in vivo; how it was run: as §3
Rattus norvegicus [12] = test: Biodistribution in uterus of immature female rat after 1 hr administration of 3 micro Ci (111 kBq) in the presence of (+E2); assay type: ADME, organism-based; details: in vivo; how it was run: as §1
Rattus norvegicus [13] = test: Biodistribution in thyroid of immature female rat after 12 hour administration of 3 micro Ci (111 kBq) in the absence of 60 microg estradiol; assay type: ADME, organism-based, Thyroid gland; details: in vivo; how it was run: as §3
Rattus norvegicus [14] = test: Biodistribution in kidney of immature female rat after 5 hour administration of 3 micro Ci (111 kBq) in the absence of 60 microg estradiol; assay type: ADME, organism-based; details: in vivo; how it was run: as §4
Rattus norvegicus [15] = test: Biodistribution in fat of immature female rat after 1 hr administration of 3 micro Ci (111 kBq) in the presence of (+E2); assay type: ADME, organism-based, Adipose tissue; details: in vivo; how it was run: as §4
Rattus norvegicus [16] = test: Biodistribution in uterus / blood of immature female rat after 1 hr administration of 3 micro Ci (111 kBq) in the presence of (+E2); assay type: ADME, organism-based; details: in vivo; how it was run: as §2
Rattus norvegicus [17] = test: Biodistribution in blood of immature female rat after 1 hr administration of 3 micro Ci (111 kBq) in the presence of (+E2); assay type: ADME, organism-based; details: in vivo; how it was run: as §4
Rattus norvegicus [18] = test: Biodistribution in fat of immature female rat after 3 hour administration of 3 micro Ci (111 kBq) in the absence of 60 microg estradiol; assay type: ADME, organism-based, Adipose tissue; details: in vivo; how it was run: as §4
Rattus norvegicus [19] = test: Biodistribution in muscle of immature female rat after 3 hour administration of 3 micro Ci (111 kBq) in the absence of 60 microg estradiol; assay type: ADME, organism-based, Muscle tissue; details: in vivo; how it was run: as §3
Rattus norvegicus [20] = test: Biodistribution in thyroid of immature female rat after 1 hr administration of 3 micro Ci (111 kBq) in the absence of 60 microg estradiol; assay type: ADME, organism-based, Thyroid gland; details: in vivo; how it was run: as §3
[21] = target: Estrogen receptor (Mus musculus) (UniProt O08537+P19785); test: Relative binding affinity (RBA) against murine cytoplasmic estrogen receptor incubated at 0-4 degree Celsius for 18 hours; assay type: protein assay
How it was run: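 Competitive binding on murine uterine cytoplasmic extract with 20 nM [3H]estradiol and competitor steroids at 2 nM–20 μM, incubated 18 h at 0–4 °C. RBA = 100 × ratio of […] concentration giving 50% competition for specific binding. Mean of three experiments with SD.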

Rattus norvegicus [22] = test: Biodistribution in uterus of immature female rat after 12 hour administration of 3 micro Ci (111 kBq) in the absence of 60 microg estradiol; assay type: ADME, organism-based; details: in vivo; how it was run: as §1
Rattus norvegicus [23] = test: Biodistribution in fat of immature female rat after 12 hour administration of 3 micro Ci (111 kBq) in the absence of 60 microg estradiol; assay type: ADME, organism-based, Adipose tissue; details: in vivo; how it was run: as §4
Rattus norvegicus [24] = test: Biodistribution in spleen of immature female rat after 1 hr administration of 3 micro Ci (111 kBq) in the absence of 60 microg estradiol; assay type: ADME, organism-based; details: in vivo; how it was run: as §3
Rattus norvegicus [25] = test: Biodistribution in uterus of immature female rat after 5 hour administration of 3 micro Ci (111 kBq) in the absence of 60 microg estradiol; assay type: ADME, organism-based; details: in vivo; how it was run: as §1
Rattus norvegicus [26] = test: Biodistribution in uterus / blood of immature female rat after 3 hour administration of 3 micro Ci (111 kBq) in the absence of 60 microg estradiol; assay type: ADME, organism-based; details: in vivo; how it was run: as §2
Rattus norvegicus [27] = test: Biodistribution in liver of immature female rat after 5 hour administration of 3 micro Ci (111 kBq) in the absence of 60 microg estradiol; assay type: ADME, organism-based; details: in vivo; how it was run: as §4
Rattus norvegicus [28] = test: Biodistribution in thyroid of immature female rat after 3 hour administration of 3 micro Ci (111 kBq) in the absence of 60 microg estradiol; assay type: ADME, organism-based, Thyroid gland; details: in vivo; how it was run: as §3
Rattus norvegicus [29] = test: Biodistribution in lungs of immature female rat after 1 hr administration of 3 micro Ci (111 kBq) in the presence of (+E2); assay type: ADME, organism-based, Lung; details: in vivo; how it was run: as §4
Rattus norvegicus [30] = test: Biodistribution in liver of immature female rat after 1 hr administration of 3 micro Ci (111 kBq) in the presence of (+E2); assay type: ADME, organism-based; details: in vivo; how it was run: as §4

Chain of Estrogen receptor (Mus musculus) (O08537 whole entry, looked up): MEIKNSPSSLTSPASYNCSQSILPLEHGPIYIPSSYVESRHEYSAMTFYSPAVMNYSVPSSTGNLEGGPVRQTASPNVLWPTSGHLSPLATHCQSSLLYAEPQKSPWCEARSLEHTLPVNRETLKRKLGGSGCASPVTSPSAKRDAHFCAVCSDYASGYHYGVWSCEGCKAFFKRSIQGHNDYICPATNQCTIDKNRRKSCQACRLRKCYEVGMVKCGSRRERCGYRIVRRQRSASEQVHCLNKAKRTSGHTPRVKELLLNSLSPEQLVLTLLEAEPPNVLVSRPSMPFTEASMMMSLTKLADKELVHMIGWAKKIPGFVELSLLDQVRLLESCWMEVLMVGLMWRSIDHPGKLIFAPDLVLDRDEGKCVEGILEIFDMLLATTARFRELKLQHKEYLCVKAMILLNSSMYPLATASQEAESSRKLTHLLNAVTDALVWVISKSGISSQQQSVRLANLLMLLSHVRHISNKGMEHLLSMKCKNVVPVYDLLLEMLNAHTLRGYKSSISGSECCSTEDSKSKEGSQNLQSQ
Chain of Estrogen receptor (Mus musculus) (P19785 whole entry, looked up): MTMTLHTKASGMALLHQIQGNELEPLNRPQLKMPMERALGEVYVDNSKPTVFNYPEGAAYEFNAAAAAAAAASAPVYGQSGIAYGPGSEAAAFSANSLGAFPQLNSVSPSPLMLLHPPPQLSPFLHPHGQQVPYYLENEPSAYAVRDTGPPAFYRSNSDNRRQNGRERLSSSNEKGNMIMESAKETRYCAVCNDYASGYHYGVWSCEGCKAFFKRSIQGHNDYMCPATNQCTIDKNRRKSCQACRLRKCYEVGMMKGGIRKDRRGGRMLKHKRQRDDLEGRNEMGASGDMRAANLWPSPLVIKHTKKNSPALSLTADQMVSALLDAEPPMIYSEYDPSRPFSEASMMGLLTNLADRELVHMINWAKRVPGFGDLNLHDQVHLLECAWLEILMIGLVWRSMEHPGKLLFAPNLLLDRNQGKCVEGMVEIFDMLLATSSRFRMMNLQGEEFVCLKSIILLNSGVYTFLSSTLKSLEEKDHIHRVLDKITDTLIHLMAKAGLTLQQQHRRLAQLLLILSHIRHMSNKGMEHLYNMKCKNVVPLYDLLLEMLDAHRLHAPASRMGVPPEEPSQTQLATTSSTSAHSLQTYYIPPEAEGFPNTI

| ID/g (Rattus norvegicus [2]) | ID/g (Rattus norvegicus [4]) | ID/g (Rattus norvegicus [5]) | uterus to blood ratio (Rattus norvegicus [6]) | ID/g (Rattus norvegicus [7]) | uterus-to-blood ratio of %ID/g (Rattus norvegicus [8]) | ID/g (Rattus norvegicus [9]) | ID/g (Rattus norvegicus [10]) | ID/g (Rattus norvegicus [11]) | ID/g (Rattus norvegicus [12]) | ID/g (Rattus norvegicus [13]) | ID/g (Rattus norvegicus [14]) | ID/g (Rattus norvegicus [15]) | uterus/blood %ID/g ratio (Rattus norvegicus [16]) | ID/g (Rattus norvegicus [18]) | ID/g (Rattus norvegicus [19]) | ID/g (Rattus norvegicus [20]) | RBA [21] | ID/g (Rattus norvegicus [22]) | ID/g (Rattus norvegicus [23]) | Compound | other results |
| --- | --- | --- | --- | --- | --- | --- | --- | --- | --- | --- | --- | --- | --- | --- | --- | --- | --- | --- | --- | --- | --- |
| 3.23% | 0.51% | 1.04% | 12.41% | 0.82% | 9.82% | 3.34% | 0.13% | 0.62% | 0.81% | 571% | 1.52% | 4.31% | 1.6% | 1.82% | 0.56% | 224% | 13.5 | 1.2% | 0.45% | CO[C@H]1C[C@@]2(C)[C@@H](CC[C@@]2(O)/C=C/I)[C@@H]2CCc3cc(O)c(F)cc3[C@H]21 | uterus to nontarget tissue ratio (Rattus norvegicus [1]): 6.75%; uterus-to-nontarget tissue uptake ratio (Rattus norvegicus [3]): 0.86%; ID/g (Rattus norvegicus [17]): 0.51%; ID/g (Rattus norvegicus [24]): 0.83%; ID/g (Rattus norvegicus [25]): 3.9%; uterus to blood %ID/g ratio (unitless) (Rattus norvegicus [26]): 8.28%; ID/g (Rattus norvegicus [27]): 3.11%; ID/g (Rattus norvegicus [28]): 355%; ID/g (Rattus norvegicus [29]): 1.22% |
|  |  |  |  |  |  |  |  |  |  |  |  |  |  |  |  |  | 27.7 |  |  | CO[C@H]1C[C@@]2(C)[C@@H](CC[C@@]2(O)/C=C/I)[C@@H]2CCc3c(ccc(O)c3F)[C@H]21 |  |
| 0.53% | 0.54% | 0.56% | 1.15% | 0.27% | 2.21% | 3.45% | 0.1% | 0.48% | 0.52% | 163% | 0.25% | 2.93% | 1.09% | 3.17% | 0.37% | 27% | 6.2 | 0.08% | 0.41% | C[C@]12CC[C@@H]3c4cc(F)c(O)cc4CC[C@H]3[C@@H]1CC[C@@]2(O)/C=C/I | ID/g (Rattus norvegicus [17]): 0.49%; ID/g (Rattus norvegicus [24]): 0.57%; ID/g (Rattus norvegicus [25]): 0.34%; uterus to blood %ID/g ratio (unitless) (Rattus norvegicus [26]): 1.4%; ID/g (Rattus norvegicus [27]): 2.12%; ID/g (Rattus norvegicus [30]): 3.86%; ID/g (Rattus norvegicus [28]): 39.1%; ID/g (Rattus norvegicus [29]): 0.93% |
| 7.48% | 0.51% | 1.28% | 20.08% | 0.66% | 10.55% | 1.43% | 0.37% | 0.66% | 1.06% | 4651% | 1.08% | 1.82% | 1.3% | 1.13% | 0.48% | 551% | 37.9 | 8.31% | 0.47% | CO[C@H]1C[C@@]2(C)[C@@H](CC[C@@]2(O)/C=C\I)[C@@H]2CCc3c(ccc(O)c3F)[C@H]21 | uterus to nontarget tissue ratio (Rattus norvegicus [1]): 19.35%; uterus-to-nontarget tissue uptake ratio (Rattus norvegicus [3]): 1.11%; ID/g (Rattus norvegicus [24]): 2.04%; ID/g (Rattus norvegicus [25]): 10.96%; uterus to blood %ID/g ratio (unitless) (Rattus norvegicus [26]): 13.35%; ID/g (Rattus norvegicus [27]): 1.42%; ID/g (Rattus norvegicus [30]): 2.77%; ID/g (Rattus norvegicus [28]): 1446%; ID/g (Rattus norvegicus [29]): 0.95% |
